From ChEMBL document CHEMBL1138845, “Design of non-nucleoside inhibitors of HIV-1 reverse transcriptase with improved drug resistance properties. 2” (J Med Chem, 2004) come the findings set out here.

One test deals with HeLa. Nature of the test: Inhibitory concentration against human immunodeficiency virus type 1 (with V106A/Y181C resistant mutation) was determined in HeLa-CD4 MAGI assay. Format: functional, cell-based. An outline of the steps:
(§1)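 Tested against a panel of recombinant, isogenic HIV-1 viruses, wild type and NNRTI-resistant strains carrying engineered single or double RT mutations. The readout was IC50.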
With `CC(C)c1c(O)nc2ccc(Cl)cc2c1OC#CC1CC1`, half-maximal inhibition (IC50) required 120 nM.
On the same count and under the same terms, next, `CCCc1c(O)nc2ccc(Cl)cc2c1OC1CCC1`: more than 2000 nM; `Cc1ccnc2c1NC(=O)c1cccnc1N2C1CC1` [NEVIRAPINE]: more than 10000 nM; `O=C1Nc2ccc(Cl)cc2[C@@](C#CC2CC2)(C(F)(F)F)O1` [EFAVIRENZ]: 3 nM.

The test system of another test is Human immunodeficiency virus 1. Kind of test: Inhibitory concentration against wild type human immunodeficiency virus type 1 was determined by recombinant virus assay. Format: functional, organism-based. The method, boiled down:
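Isogenic recombinant HIV-1 carrying wild-type RT, tested in parallel with a panel of NNRTI-resistant RT mutants built on the same background; activity reported as IC50.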
Consider `CC(C)c1c(O)nc2ccc(Cl)cc2c1OC#CC1CC1`, for which the IC50 (in general, the point on the concentration scale where inhibition reaches its midpoint) is 16 nM.
On the same count and under the same terms, next, `CCCc1c(O)nc2ccc(Cl)cc2c1OC1CCC1`: 300 nM.
As to `Cc1ccnc2c1NC(=O)c1cccnc1N2C1CC1` [NEVIRAPINE], the IC50 is 89 nM.

A further test concerns HeLa. Nature of the test: Inhibitory concentration against human immunodeficiency virus type 1 (with V108I/Y181C resistant mutation) was determined in HeLa-CD4 MAGI assay. Format: functional, cell-based. The method, boiled down: as §1
`CC(C)c1c(O)nc2ccc(Cl)cc2c1OC#CC1CC1` returned an IC50 of 120 nM.
Same read-out and setting: the value for `CCCc1c(O)nc2ccc(Cl)cc2c1OC1CCC1` was more than 2000 nM; that for `Cc1ccnc2c1NC(=O)c1cccnc1N2C1CC1` [NEVIRAPINE] was more than 10000 nM; that for `O=C1Nc2ccc(Cl)cc2[C@@](C#CC2CC2)(C(F)(F)F)O1` [EFAVIRENZ] was 3 nM.

Another test has as its system HeLa. Kind of test: Inhibitory concentration against human immunodeficiency virus type 1 (with K103N/Y181C resistant mutation) was determined in HeLa-CD4 MAGI assay. Format: functional, cell-based. An outline of the steps: as §1
Regarding `CC(C)c1c(O)nc2ccc(Cl)cc2c1OC#CC1CC1`, half-maximal inhibition (IC50) required 620 nM.
Turning to `CCCc1c(O)nc2ccc(Cl)cc2c1OC1CCC1`, the IC50 was more than 2000 nM.
The same measure, in the same setting: the value for `Cc1ccnc2c1NC(=O)c1cccnc1N2C1CC1` [NEVIRAPINE] was more than 50000 nM; that for `O=C1Nc2ccc(Cl)cc2[C@@](C#CC2CC2)(C(F)(F)F)O1` [EFAVIRENZ] was 43 nM.

Another test has as its system MT4. Kind of test: Inhibitory concentration against wild type human immunodeficiency virus type 1 was determined by MT-4 assay. Format: functional, cell-based.
The molecule `CC(C)c1c(O)nc2ccc(Cl)cc2c1OC#CC1CC1` displayed a concentration for half-maximal inhibition (IC50) of 24 nM.
Still for that read-out and setting: next, `CCCc1c(O)nc2ccc(Cl)cc2c1OC1CCC1`: 470 nM.

The next test concerns HeLa. Kind of test: Inhibitory concentration against human immunodeficiency virus type 1 (with Y181C resistant mutation) was determined in HeLa-CD4 MAGI assay. Format: functional, cell-based. An outline of the steps: as §1
`CC(C)c1c(O)nc2ccc(Cl)cc2c1OC#CC1CC1` showed an IC50 of 39 nM.
On to `CCCc1c(O)nc2ccc(Cl)cc2c1OC1CCC1`, for which the IC50 turned out to be 1700 nM.
For the molecule `Cc1ccnc2c1NC(=O)c1cccnc1N2C1CC1` [NEVIRAPINE], the IC50 was more than 10000 nM.
On the same count and under the same terms, next, `O=C1Nc2ccc(Cl)cc2[C@@](C#CC2CC2)(C(F)(F)F)O1` [EFAVIRENZ]: 2 nM.

The test system of the next test is HeLa. Kind of test: Inhibitory concentration against human immunodeficiency virus type 1 (with G190A resistant mutation) was determined in HeLa-CD4 MAGI assay. Format: functional, cell-based. An outline of the steps:
as §1
In turn, `CC(C)c1c(O)nc2ccc(Cl)cc2c1OC#CC1CC1` came in with an IC50 of 3 nM.
The same measure, in the same setting: next, `CCCc1c(O)nc2ccc(Cl)cc2c1OC1CCC1`: 220 nM; `Cc1ccnc2c1NC(=O)c1cccnc1N2C1CC1` [NEVIRAPINE]: more than 10000 nM.
The same measure, in the same setting: the value for `O=C1Nc2ccc(Cl)cc2[C@@](C#CC2CC2)(C(F)(F)F)O1` [EFAVIRENZ] was 7 nM.

The next test deals with MT4. Kind of test: Ratio of cytotoxic concentration to that of inhibitory concentration as selectivity index was determined by MT-4 assay. Format: functional, Homo sapiens. An outline of the steps: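 Index is the IC50 in uninfected MT4 cells divided by the antiviral IC50 in MT4 cells infected with wild-type HIV-1 or the nevirapine-resistant strain carrying RT mutation Y181C.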
For the molecule `CC(C)c1c(O)nc2ccc(Cl)cc2c1OC#CC1CC1`, the Ratio is recorded as more than 8000.
Same read-out and setting: next, `CCCc1c(O)nc2ccc(Cl)cc2c1OC1CCC1`: more than 8000.

The next test deals with HeLa. Nature of the test: Inhibitory concentration against human immunodeficiency virus type 1 (with K103N/V108I resistant mutation) was determined in HeLa-CD4 MAGI assay. Format: functional, cell-based. An outline of the steps: as §1
`CC(C)c1c(O)nc2ccc(Cl)cc2c1OC#CC1CC1` returned a concentration for half-maximal inhibition (IC50) of 1200 nM.
`CCCc1c(O)nc2ccc(Cl)cc2c1OC1CCC1` registered an IC50 of more than 2000 nM.

For the next test, the system named is MT4. Nature of the test: Inhibitory concentration against nevirapine resistant strain (with Y181C mutation in HIV-1 RT gene) of human immunodeficiency virus type 1 was determined by MT-4 assay. Format: functional, cell-based.
As for `CC(C)c1c(O)nc2ccc(Cl)cc2c1OC#CC1CC1`, the IC50 was found to be 31 nM.
Same read-out and setting: the value for `CCCc1c(O)nc2ccc(Cl)cc2c1OC1CCC1` was 2500 nM.

For the next test, the system named is HeLa. Nature of the test: Inhibitory concentration against human immunodeficiency virus type 1 (with V108I resistant mutation) was determined in HeLa-CD4 MAGI assay. Format: functional, cell-based. The method, boiled down:
as §1
As for `CC(C)c1c(O)nc2ccc(Cl)cc2c1OC#CC1CC1`, the IC50 turned out to be 36 nM.
Same read-out and setting: next, `CCCc1c(O)nc2ccc(Cl)cc2c1OC1CCC1`: 690 nM.

The subject of a further test is HeLa. Kind of test: Inhibitory concentration against human immunodeficiency virus type 1 (with V106A resistant mutation) was determined in HeLa-CD4 MAGI assay. Format: functional, cell-based. An outline of the steps:
as §1
The molecule `CC(C)c1c(O)nc2ccc(Cl)cc2c1OC#CC1CC1` came in with an IC50 of 57 nM.
Still for that read-out and setting: next, `CCCc1c(O)nc2ccc(Cl)cc2c1OC1CCC1`: more than 2000 nM; `Cc1ccnc2c1NC(=O)c1cccnc1N2C1CC1` [NEVIRAPINE]: approximately 10000 nM; `O=C1Nc2ccc(Cl)cc2[C@@](C#CC2CC2)(C(F)(F)F)O1` [EFAVIRENZ]: 1 nM.

The test system of a further test is HeLa. Kind of test: Inhibitory concentration against human immunodeficiency virus type 1 (with K103N resistant mutation) was determined in HeLa-CD4 MAGI assay. Format: functional, cell-based. The method, boiled down:
as §1
On to `CC(C)c1c(O)nc2ccc(Cl)cc2c1OC#CC1CC1`, for which 320 nM corresponded to half-maximal inhibition (IC50).
`CCCc1c(O)nc2ccc(Cl)cc2c1OC1CCC1` had an IC50 of more than 2000 nM.
In the case of `O=C1Nc2ccc(Cl)cc2[C@@](C#CC2CC2)(C(F)(F)F)O1` [EFAVIRENZ], the IC50 was determined as 23 nM.

The next test deals with HeLa. Nature of the test: Inhibitory concentration against human immunodeficiency virus type 1 (with Y188C resistant mutation) was determined in HeLa-CD4 MAGI assay. Format: functional, cell-based. An outline of the steps:
as §1
In turn, `CC(C)c1c(O)nc2ccc(Cl)cc2c1OC#CC1CC1` displayed an IC50 of 18 nM.
The same measure, in the same setting: next, `CCCc1c(O)nc2ccc(Cl)cc2c1OC1CCC1`: 290 nM; `O=C1Nc2ccc(Cl)cc2[C@@](C#CC2CC2)(C(F)(F)F)O1` [EFAVIRENZ]: 1 nM.

The subject of a further test is HeLa. Kind of test: Inhibitory concentration against human immunodeficiency virus type 1 (with K103N/G190A resistant mutation) was determined in HeLa-CD4 MAGI assay. Format: functional, cell-based. The method, boiled down:
as §1
The molecule `CC(C)c1c(O)nc2ccc(Cl)cc2c1OC#CC1CC1` showed an IC50 of 52 nM.
Same read-out and setting: next, `CCCc1c(O)nc2ccc(Cl)cc2c1OC1CCC1`: more than 2000 nM.
On the same count and under the same terms, next, `O=C1Nc2ccc(Cl)cc2[C@@](C#CC2CC2)(C(F)(F)F)O1` [EFAVIRENZ]: 552 nM.
